From ChEMBL document CHEMBL1129593, “Halogenated mazindol analogs as potential inhibitors of the cocaine binding site at the dopamine transporter” (J Med Chem, 1996)
pIC50: −log10 of the molar value.

How the values were obtained:
[1] = target: T1, Sodium-dependent dopamine transporter (Rattus norvegicus, UniProt P23977); assay: Inhibition of [3H]dopamine uptake at the dopamine transporter in rat striatal tissue; format: functional, tissue-based, Striatum
In short: (§1)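 Crude synaptosomes were made from rat striatum: homogenised in 0.32 M sucrose, spun at 800g for 10 min, then at 27000g for 20 min. They were resuspended in Krebs-Hepes (pH 7.35) containing NaCl, KCl, KH₂PO₄, CaCl₂, MgSO₄, Hepes, glucose, ascorbic acid and nialamide. Preincubated with compound for 10 min at 30 °C, then given [³H]dopamine for 10 min and filtered.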

[2] = target: T1, Sodium-dependent dopamine transporter; assay: Inhibition of [3H]WIN-35428 binding to the dopamine transporter in rat brain; format: tissue-based
In short: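 Striatal tissue from male Sprague-Dawley rats (200-250 g), 0.1 mg original wet weight per tube. Nonspecific binding was defined with 30 µM (R)-(-)-cocaine. Stopped by filtration through polyethylenimine-soaked GF/B filters with three ice-cold buffer washes. Equilibrium binding analysis.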

[3] = target: Sodium-dependent dopamine transporter (Rattus norvegicus) (UniProt P23977); assay: The ratio of uptake/binding at Dopamine transporter; format: functional
[4] = target: Norepinephrine transporter (Rattus norvegicus) (UniProt Q9WTR4); assay: Compound was tested for inhibition of [3H]-DMI binding at the Norepinephrine transporter in rat cortical membranes at (10e-5) M; format: cell membranes; conditions: Membrane; concentration not given here
[5] = target: T2, Sodium-dependent serotonin transporter (Rattus norvegicus, UniProt P31652); assay: Compound was tested for inhibition of [3H]citalopram binding at the serotonin transporter in rat fore brain membranes; format: cell membranes, Membrane
[6] = target: T1, Sodium-dependent dopamine transporter; assay: Compound was tested for inhibition of [3H]dopamine uptake at the dopamine transporter in rat […] tissue; format: tissue-based, Striatum; in short: as §1
[7] = target: T2, Sodium-dependent serotonin transporter; assay: Compound was tested for inhibition of [3H]5-HT reuptake at Serotonin transporter
[8] = target: Norepinephrine transporter (Rattus norvegicus) (UniProt Q9WTR4); assay: Compound was tested for inhibition of [3H]DMI binding at the Norepinephrine transporter in rat cortical membranes at (10e-5) M; format: cell membranes; conditions: Membrane; concentration not given here

T2 sequence (P31652 whole entry): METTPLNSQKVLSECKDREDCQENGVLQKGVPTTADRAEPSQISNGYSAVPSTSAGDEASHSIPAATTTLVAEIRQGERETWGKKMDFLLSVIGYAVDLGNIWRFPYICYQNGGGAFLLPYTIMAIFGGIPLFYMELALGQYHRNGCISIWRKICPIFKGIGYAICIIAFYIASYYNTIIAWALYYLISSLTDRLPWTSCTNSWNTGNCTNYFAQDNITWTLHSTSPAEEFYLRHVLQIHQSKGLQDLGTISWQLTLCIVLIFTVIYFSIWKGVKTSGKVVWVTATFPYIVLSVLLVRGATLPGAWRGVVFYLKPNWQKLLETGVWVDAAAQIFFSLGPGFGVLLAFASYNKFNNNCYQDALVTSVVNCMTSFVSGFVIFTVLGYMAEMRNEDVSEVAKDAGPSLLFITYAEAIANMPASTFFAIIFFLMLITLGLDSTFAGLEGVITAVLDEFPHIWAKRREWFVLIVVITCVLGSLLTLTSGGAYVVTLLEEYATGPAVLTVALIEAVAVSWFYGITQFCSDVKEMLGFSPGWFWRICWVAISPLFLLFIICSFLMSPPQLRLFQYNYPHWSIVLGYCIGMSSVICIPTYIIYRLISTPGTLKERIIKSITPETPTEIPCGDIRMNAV
T1 sequence (P23977 whole entry): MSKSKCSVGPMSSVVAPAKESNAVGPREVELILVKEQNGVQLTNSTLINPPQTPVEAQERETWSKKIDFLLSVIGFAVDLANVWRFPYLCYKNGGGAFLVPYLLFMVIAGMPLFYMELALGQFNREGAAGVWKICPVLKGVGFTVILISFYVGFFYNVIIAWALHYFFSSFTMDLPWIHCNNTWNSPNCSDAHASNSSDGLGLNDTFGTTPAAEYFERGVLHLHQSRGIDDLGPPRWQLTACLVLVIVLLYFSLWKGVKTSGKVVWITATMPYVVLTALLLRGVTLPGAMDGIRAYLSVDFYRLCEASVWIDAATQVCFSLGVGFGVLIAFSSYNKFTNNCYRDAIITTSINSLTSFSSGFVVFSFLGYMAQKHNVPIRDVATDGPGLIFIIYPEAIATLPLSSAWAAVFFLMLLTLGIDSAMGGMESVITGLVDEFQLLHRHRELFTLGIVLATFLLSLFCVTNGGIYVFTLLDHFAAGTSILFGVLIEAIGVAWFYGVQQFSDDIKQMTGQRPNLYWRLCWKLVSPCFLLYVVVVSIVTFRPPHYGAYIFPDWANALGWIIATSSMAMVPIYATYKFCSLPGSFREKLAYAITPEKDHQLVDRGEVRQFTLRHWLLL
Chain of Sodium-dependent dopamine transporter (Rattus norvegicus) (P23977 whole entry): as above
Chain of Norepinephrine transporter (Rattus norvegicus) (Q9WTR4 as listed by the source): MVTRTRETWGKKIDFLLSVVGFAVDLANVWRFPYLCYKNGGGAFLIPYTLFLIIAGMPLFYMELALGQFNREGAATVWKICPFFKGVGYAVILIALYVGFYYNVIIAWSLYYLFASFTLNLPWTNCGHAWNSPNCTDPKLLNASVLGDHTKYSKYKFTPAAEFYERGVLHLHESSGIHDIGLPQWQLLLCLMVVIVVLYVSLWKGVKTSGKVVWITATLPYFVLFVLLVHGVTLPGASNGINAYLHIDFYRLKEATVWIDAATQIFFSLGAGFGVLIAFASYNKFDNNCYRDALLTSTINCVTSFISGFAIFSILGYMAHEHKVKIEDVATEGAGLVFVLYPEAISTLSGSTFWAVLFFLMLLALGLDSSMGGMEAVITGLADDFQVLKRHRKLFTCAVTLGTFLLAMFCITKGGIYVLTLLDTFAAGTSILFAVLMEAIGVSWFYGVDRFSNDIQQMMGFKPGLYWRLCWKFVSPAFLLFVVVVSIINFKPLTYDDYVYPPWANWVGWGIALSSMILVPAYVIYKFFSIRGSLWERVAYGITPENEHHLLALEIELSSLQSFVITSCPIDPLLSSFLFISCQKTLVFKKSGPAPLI

Q: How did the pIC50 [1] turn out when `OC1(c2ccc(F)cc2)c2ccccc2C2=NCCCN21` (stereo not given) was run?
A: The pIC50 was 8.07.

Q: What about the pIC50 [2] of the same compound?
A: Its pIC50 is 8.49.

Q: What does the source list for `OC1(c2ccccc2Cl)c2ccccc2C2=NCCN21` (stereo not given)?
A: Uptake/Binding ratio [3]: 2.6; pIC50 [1]: 6.11; pIC50 [2]: 6.53

Q: What does the source list for `OC1(c2ccc(F)cc2)c2ccccc2C2=NCCN21` (stereo not given)?
A: Uptake/Binding ratio [3]: 1.9; pIC50 [1]: 7.60; pIC50 [2]: 7.88

Q: With `OC1(c2ccc(F)cc2)c2cc(Cl)ccc2C2=NCCN21` (stereo not given) as the compound, how does the Uptake/Binding ratio [3] read?
A: The Uptake/Binding ratio was 1.

Q: And the pIC50 [1]?
A: The pIC50 was 7.28.

Q: What about the pIC50 [2] of the same compound?
A: Its pIC50 is 7.28.

Q: With `OC1(c2ccccc2F)c2ccccc2C2=NCCCN21` (stereo not given) as the compound, how does the Uptake/Binding ratio [3] read?
A: Its Uptake/Binding ratio is 3.8.

Q: And the pIC50 [1]?
A: Its pIC50 is 7.05.

Q: What about the pIC50 [2] of the same compound?
A: Its pIC50 is 7.63.

Q: What does the source list for `CC1(C)CN=C2c3ccccc3C(O)(c3ccc(Cl)cc3)N2C1` (stereo not given)?
A: Uptake/Binding ratio [3]: 0.3; pIC50 [1]: 8.77; pIC50 [2]: 8.20

Q: Which results are given for `OC1(c2ccc(Cl)cc2Cl)c2ccccc2C2=NCCN21` (stereo not given)?
A: Uptake/Binding ratio [3]: 1.2; pIC50 [1]: 7.04; pIC50 [2]: 7.12

Q: What does the source list for `OC1(c2ccc(Cl)c(Cl)c2)c2ccccc2C2=NCCCCN21` (stereo not given)?
A: Uptake/Binding ratio [3]: 0.2; pIC50 [1]: 9.59; pIC50 [2]: 8.77

Q: `OC1(c2ccc(Cl)cc2)c2cc(Cl)c(Cl)cc2C2=NCCN21` (stereo not given) was tested. Which pIC50 [2] did it give?
A: Its pIC50 is 7.87.

Q: Which Uptake/Binding ratio [3] does the source give for `OC1(c2ccccc2)c2ccccc2C2=NCCCCN21` (stereo not given) here?
A: The Uptake/Binding ratio was 2.

Q: What about the pIC50 [1] of the same compound?
A: The pIC50 was 7.96.

Q: What about the pIC50 [2] of the same compound?
A: The pIC50 was 8.23.

Q: What does the source list for `OC1(c2ccc(Cl)cc2)c2ccccc2C2=NCCCN21` (stereo not given)?
A: Uptake/Binding ratio [3]: 0.8; pIC50 [1]: 8.85; inhibition [4]: 62.8%; pIC50 [2]: 8.77; pIC50 [5]: 5.98

Q: What does the source list for `OC1(c2ccccc2)c2ccccc2C2=NCCCN21` (stereo not given)?
A: Uptake/Binding ratio [3]: 3.1; pIC50 [1]: 7.74; pIC50 [2]: 8.24

Q: Which results are given for `OC1(c2ccccc2)c2ccccc2C2=NCCN21` (stereo not given)?
A: Uptake/Binding ratio [3]: 1.9; pIC50 [1]: 6.91; pIC50 [2]: 7.18

Q: How did the Uptake/Binding ratio [3] turn out when `OC1(c2ccc(Cl)cc2)c2cc(F)ccc2C2=NCCN21` (stereo not given) was run?
A: Its Uptake/Binding ratio is 2.3.

Q: And the pIC50 [1]?
A: Its pIC50 is 7.82.

Q: What about the pIC50 [2] of the same compound?
A: Its pIC50 is 8.19.

Q: What does the source list for `CC1(C)CN2C(=N1)c1ccccc1C2(O)c1ccc(Cl)cc1` (stereo not given)?
A: pIC50 [6]: 6.97; pIC50 [2]: 7.30

Q: Which results are given for `OC1(c2ccc(Cl)c(Cl)c2)c2ccccc2C2=NCCN21` (stereo not given)?
A: Uptake/Binding ratio [3]: 0.6; pIC50 [1]: 8.85; pIC50 [2]: 8.60

Q: Which results are given for `OC1(c2ccccc2)c2c(Cl)cccc2C2=NCCN21` (stereo not given)?
A: pIC50 [1]: 7.24; pIC50 [2]: 7.24

Q: Which Uptake/Binding ratio [3] does the source give for `OC1(c2ccccc2)c2cc(Cl)ccc2C2=NCCN21` (stereo not given) here?
A: Its Uptake/Binding ratio is 0.6.

Q: What about the pIC50 [1] of the same compound?
A: The pIC50 was 7.26.

Q: What about the pIC50 [2] of the same compound?
A: Its pIC50 is 7.06.

Q: What does the source list for `OC1(c2cccc(Cl)c2)c2ccccc2C2=NCCCN21` (stereo not given)?
A: Uptake/Binding ratio [3]: 1.3; pIC50 [1]: 8.89; pIC50 [2]: 9.00

Q: `OC1(c2ccc(Cl)cc2)c2ccccc2C2=NCCN21` (stereo not given) [MAZINDOL] was tested. Which pIC50 [7] did it give?
A: Its pIC50 is 6.64.

Q: And the inhibition [8]?
A: The inhibition was 60%.

Q: `OC1(c2cccc(F)c2)c2ccccc2C2=NCCCN21` (stereo not given) was tested. Which Uptake/Binding ratio [3] did it give?
A: The Uptake/Binding ratio was 1.6.

Q: And the pIC50 [1]?
A: The pIC50 was 8.51.

Q: And the pIC50 [2]?
A: The pIC50 was 8.70.

Q: `OC1(c2ccccc2)c2cc(F)ccc2C2=NCCN21` (stereo not given) was tested. Which Uptake/Binding ratio [3] did it give?
A: The Uptake/Binding ratio was 2.6.

Q: What about the pIC50 [1] of the same compound?
A: The pIC50 was 7.11.

Q: And the pIC50 [2]?
A: Its pIC50 is 7.53.

Q: Which Uptake/Binding ratio [3] does the source give for `OC1(c2ccc(Br)cc2)c2ccccc2C2=NCCN21` (stereo not given) here?
A: Its Uptake/Binding ratio is 3.3.

Q: What about the pIC50 [1] of the same compound?
A: Its pIC50 is 8.07.

Q: What about the pIC50 [2] of the same compound?
A: The pIC50 was 8.59.

Q: How did the Uptake/Binding ratio [3] turn out when `OC1(c2ccc(I)cc2)c2ccccc2C2=NCCN21` (stereo not given) was run?
A: The Uptake/Binding ratio was 0.8.

Q: And the pIC50 [1]?
A: Its pIC50 is 7.85.

Q: What about the pIC50 [2] of the same compound?
A: The pIC50 was 7.76.

Q: How did the Uptake/Binding ratio [3] turn out when `OC1(c2cccc(Cl)c2)c2ccccc2C2=NCCN21` (stereo not given) was run?
A: Its Uptake/Binding ratio is 2.1.

Q: What about the pIC50 [1] of the same compound?
A: Its pIC50 is 8.04.

Q: And the pIC50 [2]?
A: The pIC50 was 8.37.

Q: Which Uptake/Binding ratio [3] does the source give for `OC1(c2ccc(Cl)cc2)c2ccccc2C2=NCCCCN21` (stereo not given) here?
A: The Uptake/Binding ratio was 2.3.

Q: What about the pIC50 [1] of the same compound?
A: The pIC50 was 8.47.

Q: What about the pIC50 [2] of the same compound?
A: Its pIC50 is 8.82.

Q: What about the pIC50 [5] of the same compound?
A: The pIC50 was 5.90.
